Reference: the array DNA melting data of Ke et al. (doi:10.1101/2024.01.08.574731)

Legend:
[1] = folding enthalpy; higher = less favourable; fluorescence melt of hairpins on a sequencing array, two-state fit; details: sodium 0.088 M
Summary of the method: (§1)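 Melting temperature and folding enthalpy were derived from bootstrapped two-state fits. The fitted temperatures were raised by 9.35 °C to agree with UV melts, and four replicates were combined by inverse variance. The underlying data were Cy3 fluorescence images of library hairpins, with annealed Cy3 and quencher oligos, on a sequenced MiSeq flow cell in 50 mM Na-HEPES pH 8.0, 25 mM NaCl, taken in 2.5 °C steps up to 60 °C, normalised to pre-quench Cy3 and to control constructs.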

[2] = melting temperature; fluorescence melt of hairpins on a sequencing array, two-state fit, raised by 9.35 °C to match UV melts; details: sodium 0.088 M
Summary of the method: as §1

GGTACGGCGAAAGCCACC (((..(((....))))))
folding enthalpy [1]: -10.6 kcal/mol
Tm [2]: 38.1 °C

GCGAGACGAAAGTCACGC (((.(((....))).)))
folding enthalpy [1]: -31.5 kcal/mol
Tm [2]: 68.5 °C

GCACGCGAAAGCGGATGC ((((((....)))..)))
folding enthalpy [1]: -15 kcal/mol
Tm [2]: 54.9 °C

GTCTTCGAAAGAAGAC ((((((....))))))
folding enthalpy [1]: -30.3 kcal/mol
Tm [2]: 62.4 °C

GTCCCCCCGAAAGGGGAC (((..(((....))))))
folding enthalpy [1]: -16.9 kcal/mol
Tm [2]: 59.5 °C

GACCCCGGAAACGGGGCC (.(((((....))))).)
folding enthalpy [1]: -12.9 kcal/mol
Tm [2]: 53.6 °C

GCGTATGGAAACGTACGC (((((.(....).)))))
folding enthalpy [1]: -48 kcal/mol
Tm [2]: 54.7 °C

GGATAAGGAAACTTATTC (.(((((....))))).)
folding enthalpy [1]: -21.2 kcal/mol
Tm [2]: 30.4 °C

GCGAATTTCGC ((((...))))
folding enthalpy [1]: -24.8 kcal/mol
Tm [2]: 48.8 °C

GCACAGGGAAACCTGTAC (.(((((....))))).)
folding enthalpy [1]: -12.6 kcal/mol
Tm [2]: 40.3 °C

GCGATCGAAAGATACGC ((((((....))).)))
folding enthalpy [1]: -25.5 kcal/mol
Tm [2]: 50.1 °C

GATCTAACACTAGATC ((((((....))))))
folding enthalpy [1]: -24.6 kcal/mol
Tm [2]: 36.9 °C

GGCATCGAAAGATTTGCC ((((((....)))..)))
folding enthalpy [1]: -29.2 kcal/mol
Tm [2]: 40.7 °C

GCGTACAGACGC ((((....))))
folding enthalpy [1]: -22.5 kcal/mol
Tm [2]: 51 °C

GTACTAGCGAAAGCTTAC (((..(((....))))))
folding enthalpy [1]: -9.73 kcal/mol
Tm [2]: 28.2 °C

GCTTCGCGAAAGCGGCGC ((..(((....)))..))
folding enthalpy [1]: -15.6 kcal/mol
Tm [2]: 51.9 °C

GCCTAAGAAATTAGGC ((((((....))))))
folding enthalpy [1]: -28.8 kcal/mol
Tm [2]: 52.5 °C

GCTTGGCGAAAGCCAGGC ((.((((....)))).))
folding enthalpy [1]: -23.5 kcal/mol
Tm [2]: 66.4 °C

GAACAACGAAAGTTTTTC (((.(((....))).)))
folding enthalpy [1]: -17.8 kcal/mol
Tm [2]: 31.6 °C

GTTAGAGCGAAAGCTAAC (((..(((....))))))
folding enthalpy [1]: -14.6 kcal/mol
Tm [2]: 33.1 °C

GATCAATTAATTGATC ((((((....))))))
folding enthalpy [1]: -42 kcal/mol
Tm [2]: 48.8 °C

GGAAGCGGAAACGCTCCC ((.((((....)))).))
folding enthalpy [1]: -19.8 kcal/mol
Tm [2]: 52.4 °C

GGGCTACGAAAGTACCC (((.(((....))))))
folding enthalpy [1]: -34.9 kcal/mol
Tm [2]: 49.6 °C

GCGATGTCTCGC ((((....))))
folding enthalpy [1]: -19.6 kcal/mol
Tm [2]: 48.6 °C

GATCGGAGACCCGATC ((((((....))))))
folding enthalpy [1]: -36.6 kcal/mol
Tm [2]: 53 °C

AGGATGAAAATCCT (((((....)))))
folding enthalpy [1]: -22.2 kcal/mol
Tm [2]: 41.6 °C

GCAGCAGGAAACTACTGC ((((.((....)).))))
folding enthalpy [1]: -30.5 kcal/mol
Tm [2]: 45.5 °C

GTCTATGGAAACATGGAC (((.(((....))).)))
folding enthalpy [1]: -31.1 kcal/mol
Tm [2]: 45.6 °C

GGGCACGAAAGTGTGCCC ((((((....)))..)))
folding enthalpy [1]: -27.1 kcal/mol
Tm [2]: 64.5 °C

GATCTCAGACGAGATC ((((((....))))))
folding enthalpy [1]: -36.9 kcal/mol
Tm [2]: 51.2 °C

GCGCGGCGAAAGCCATGC ((..(((....)))..))
folding enthalpy [1]: -16.4 kcal/mol
Tm [2]: 53.3 °C

GAGTGGGGAAACCCACTC (((((((....)))))))
folding enthalpy [1]: -29.8 kcal/mol
Tm [2]: 67.7 °C

GCAGTCGAAAGACTTTGC ((((((....)))..)))
folding enthalpy [1]: -17.7 kcal/mol
Tm [2]: 35.7 °C

GATCAACACTTGATC ((((((...))))))
folding enthalpy [1]: -31.6 kcal/mol
Tm [2]: 40.5 °C

GGGCCAGGAAACTAGCCC ((((.((....)).))))
folding enthalpy [1]: -27.3 kcal/mol
Tm [2]: 48.6 °C

GCTATGCGAAAGCGAAGC (((..((....))..)))
folding enthalpy [1]: -16.4 kcal/mol
Tm [2]: 44.2 °C

GGGGTCGAAAGACGCCCC ((((((....)))..)))
folding enthalpy [1]: -13 kcal/mol
Tm [2]: 60.2 °C

GCGTCGCGAAAGCATCGC (((..((....))..)))
folding enthalpy [1]: -17.9 kcal/mol
Tm [2]: 53.8 °C

GATCGATCATTCGATC ((((((....))))))
folding enthalpy [1]: -39.5 kcal/mol
Tm [2]: 53.7 °C

GTTGGCGAAAGCCCGAAC ((((((....)))..)))
folding enthalpy [1]: -9.07 kcal/mol
Tm [2]: 24.2 °C

GAATCCCGAAAGGGTTC (((.(((....))))))
folding enthalpy [1]: -17.9 kcal/mol
Tm [2]: 48.1 °C

GTATAACGAAAGTTTAC (((.(((....))))))
folding enthalpy [1]: -16.8 kcal/mol
Tm [2]: 30.4 °C

GAGAGGGGAAACCCTTTC ((.((((....)))).))
folding enthalpy [1]: -16.8 kcal/mol
Tm [2]: 36.4 °C

GATCCATCCATGGATC ((((((....))))))
folding enthalpy [1]: -43.4 kcal/mol
Tm [2]: 55.8 °C

CGTTCGGAAACGAACACG ((((((....)))..)))
folding enthalpy [1]: -11.5 kcal/mol
Tm [2]: 39.1 °C

GGGTGCGGAAACGCGCTC (.(.(((....))).).)
folding enthalpy [1]: -16.5 kcal/mol
Tm [2]: 57.2 °C

GCGTTCGAAAGAAGCGC ((((((....))).)))
folding enthalpy [1]: -28.8 kcal/mol
Tm [2]: 52.5 °C

GTAAGCACGAAAGTGTAC (((..(((....))))))
folding enthalpy [1]: -9.4 kcal/mol
Tm [2]: 27.9 °C

GATCGAGCTGTCGATC ((((((....))))))
folding enthalpy [1]: -38.6 kcal/mol
Tm [2]: 51.3 °C

GGATGCGAAAGCAATCC ((((((....))).)))
folding enthalpy [1]: -27.8 kcal/mol
Tm [2]: 57.9 °C

GATCTGGGAAACTGGATC ((((..(....)..))))
folding enthalpy [1]: -26.2 kcal/mol
Tm [2]: 35.2 °C

GGGGTGCGAAAGCATCCC (((.(((....))).)))
folding enthalpy [1]: -28.5 kcal/mol
Tm [2]: 68.4 °C

GAATTCGGAAACGAATCC (.(((((....))))).)
folding enthalpy [1]: -16.6 kcal/mol
Tm [2]: 36.8 °C

GCTCGCCGAAAGGCTAGC (((.(((....))).)))
folding enthalpy [1]: -27.9 kcal/mol
Tm [2]: 54.6 °C

GCTCCGGCGAAAGCCAGC (((..(((....))))))
folding enthalpy [1]: -11.2 kcal/mol
Tm [2]: 32.6 °C

GCGCTTGGAAACAGGCGC ((((.((....)).))))
folding enthalpy [1]: -40.6 kcal/mol
Tm [2]: 61.7 °C

GCCCCGGCGAAAGCCGGC (((..(((....))))))
folding enthalpy [1]: -2.7 kcal/mol
Tm [2]: 39.8 °C

GATCGATCAATCGATC ((((((....))))))
folding enthalpy [1]: -40.9 kcal/mol
Tm [2]: 53.8 °C

AGGCAGAAATGCCT (((((....)))))
folding enthalpy [1]: -17.6 kcal/mol
Tm [2]: 54.7 °C

GTTGGTGGAAACACCGAC ((.((((....)))).))
folding enthalpy [1]: -39 kcal/mol
Tm [2]: 53.4 °C

GATCGCGCCGGCGATC ((((((....))))))
folding enthalpy [1]: -25.3 kcal/mol
Tm [2]: 68.2 °C

GCATAGGGAAACCCATGC ((((.((....)).))))
folding enthalpy [1]: -29.9 kcal/mol
Tm [2]: 45.5 °C

CGCCTGCGGAAACGCGCG (((..(((....))))))
folding enthalpy [1]: -16.9 kcal/mol
Tm [2]: 42.1 °C

GGCTCCGAAAGGAAGCC ((((((....))).)))
folding enthalpy [1]: -37.7 kcal/mol
Tm [2]: 64.1 °C

GATCGGATACCGATC ((((((...))))))
folding enthalpy [1]: -36.4 kcal/mol
Tm [2]: 56.6 °C

GATGTGCGAAAGCAGATC (((.(((....))).)))
folding enthalpy [1]: -32.7 kcal/mol
Tm [2]: 52.5 °C

CGATGACGGAAACGTTCG (((..(((....))))))
folding enthalpy [1]: -29.1 kcal/mol
Tm [2]: 36.7 °C

GGGTCCGGAAACGGGCTC (.(.(((....))).).)
folding enthalpy [1]: -21.3 kcal/mol
Tm [2]: 50.5 °C

GCGAGTGTCGC ((((...))))
folding enthalpy [1]: -13.9 kcal/mol
Tm [2]: 47 °C

GCGGAAATCCGC ((((....))))
folding enthalpy [1]: -20.4 kcal/mol
Tm [2]: 51.6 °C

GTATACGGAAACGTATGC (.(((((....))))).)
folding enthalpy [1]: -24.5 kcal/mol
Tm [2]: 46.4 °C

GGGAGCGAAAGCTGACCC ((((((....)))..)))
folding enthalpy [1]: -16.5 kcal/mol
Tm [2]: 45.9 °C

CCACGGAAACGTGG (((((....)))))
folding enthalpy [1]: -21.2 kcal/mol
Tm [2]: 69.2 °C

TGTACGAAAGTACA (((((....)))))
folding enthalpy [1]: -14.6 kcal/mol
Tm [2]: 54.7 °C

GTAAGCGAAAGCTGTAC ((((((....))).)))
folding enthalpy [1]: -15.7 kcal/mol
Tm [2]: 43 °C

GCCTTCCGAAAGGAGGC (((.(((....))))))
folding enthalpy [1]: -29.8 kcal/mol
Tm [2]: 59.4 °C

GCTCAGCGAAAGCTTAGC (((.(((....))).)))
folding enthalpy [1]: -44.9 kcal/mol
Tm [2]: 49.4 °C

GATCCGGGCGCGGATC ((((((....))))))
folding enthalpy [1]: -39 kcal/mol
Tm [2]: 59.8 °C

GATCTGGTTCAGATC ((((((...))))))
folding enthalpy [1]: -36.5 kcal/mol
Tm [2]: 49.9 °C

GCTGTGGGAAACTGCAGC ((((..(....)..))))
folding enthalpy [1]: -20.3 kcal/mol
Tm [2]: 48.1 °C

GGGATTTCGAAAGAACCC (((..(((....))))))
folding enthalpy [1]: -22.6 kcal/mol
Tm [2]: 30.3 °C

GATCGGAGTACCGATC ((((((....))))))
folding enthalpy [1]: -37.9 kcal/mol
Tm [2]: 57.5 °C

GCTTACCGAAAGGTGAGC (((.(((....))).)))
folding enthalpy [1]: -40.5 kcal/mol
Tm [2]: 58.6 °C

GCGAAAGGTCGC ((((....))))
folding enthalpy [1]: -14.1 kcal/mol
Tm [2]: 41.4 °C

AGACTGAAAAGTCT (((((....)))))
folding enthalpy [1]: -16.9 kcal/mol
Tm [2]: 46 °C

GGGTAGGGAAACCTGCCC (((.(((....))).)))
folding enthalpy [1]: -45 kcal/mol
Tm [2]: 55.7 °C

GGGCAACCGAAAGGTCCC (((..(((....))))))
folding enthalpy [1]: -16.3 kcal/mol
Tm [2]: 44 °C

GCCGAGCGAAAGCATGGC (((..((....))..)))
folding enthalpy [1]: -28.1 kcal/mol
Tm [2]: 64 °C

GCTTGGCGAAAGCGAAGC ((((.((....)).))))
folding enthalpy [1]: -18.6 kcal/mol
Tm [2]: 60.4 °C

GGCGTTCGAAAGAATGCC (((.(((....))).)))
folding enthalpy [1]: -56.5 kcal/mol
Tm [2]: 62.8 °C

GGCGGTGCGAAAGCAGCC (((..(((....))))))
folding enthalpy [1]: -14.8 kcal/mol
Tm [2]: 55.8 °C

GCGATGCCGAAAGGCCGC (((..(((....))))))
folding enthalpy [1]: -18 kcal/mol
Tm [2]: 59.3 °C

GTGACTGAAAAGTCAC ((((((....))))))
folding enthalpy [1]: -37.6 kcal/mol
Tm [2]: 61 °C
